Legend:
[1] = target: T1, Alpha-2B adrenergic receptor (Rattus norvegicus) (UniProt P19328); assay: Intrinsic activity relative to Norepinephrine at Alpha-2B adrenergic receptor from CHO-RNG cells; assay type: cell-based
T1 sequence (whole entry): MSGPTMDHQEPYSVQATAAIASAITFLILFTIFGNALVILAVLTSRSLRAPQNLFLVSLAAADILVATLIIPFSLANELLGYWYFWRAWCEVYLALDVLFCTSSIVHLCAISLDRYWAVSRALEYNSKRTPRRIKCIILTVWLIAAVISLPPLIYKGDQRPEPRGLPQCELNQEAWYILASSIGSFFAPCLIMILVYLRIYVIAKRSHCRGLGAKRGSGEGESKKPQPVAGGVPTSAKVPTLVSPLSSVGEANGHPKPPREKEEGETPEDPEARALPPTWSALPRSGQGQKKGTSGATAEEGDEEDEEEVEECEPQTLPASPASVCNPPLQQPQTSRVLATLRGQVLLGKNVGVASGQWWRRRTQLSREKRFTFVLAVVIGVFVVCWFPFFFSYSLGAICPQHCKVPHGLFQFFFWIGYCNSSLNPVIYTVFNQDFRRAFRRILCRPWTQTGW
Method in brief: (§1)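 Functional agonist response measured by Cytosensor microphysiometry in CHO cells expressing α2A (CHO-C10) or rat α2B (CHO-RNG) adrenoceptor.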

[2] = target: T2, Alpha-2C adrenergic receptor (Homo sapiens, UniProt P18825); assay: Effective concentration at Alpha-2C adrenergic receptor from CHO-C4 cells; assay type: functional, cell-based
T2 sequence (P18825 whole entry): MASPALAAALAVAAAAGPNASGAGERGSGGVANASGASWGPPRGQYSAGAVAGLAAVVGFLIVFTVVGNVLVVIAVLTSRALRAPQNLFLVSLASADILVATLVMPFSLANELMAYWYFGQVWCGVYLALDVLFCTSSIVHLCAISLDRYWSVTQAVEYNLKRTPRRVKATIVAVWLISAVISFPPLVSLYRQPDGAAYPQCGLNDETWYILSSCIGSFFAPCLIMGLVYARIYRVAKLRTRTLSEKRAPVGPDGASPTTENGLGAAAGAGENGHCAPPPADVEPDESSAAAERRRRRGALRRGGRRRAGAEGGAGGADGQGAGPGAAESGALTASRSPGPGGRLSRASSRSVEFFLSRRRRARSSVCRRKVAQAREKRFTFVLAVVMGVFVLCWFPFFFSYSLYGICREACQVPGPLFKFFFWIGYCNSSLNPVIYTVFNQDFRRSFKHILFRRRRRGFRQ
Method in brief: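 Functional agonist assay in CHO cells expressing the human α2C-adrenoceptor (CHO-C4). Responses were read on a Cytosensor microphysiometer.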

[3] = target: T3, Adrenergic receptor alpha-1 (Homo sapiens, UniProt P35348+P25100+P35368); assay: Displacement of prazosin from Alpha-1 adrenergic receptors of human cerebral cortex homogenate; assay type: tissue-based
T3 sequence (P35348 whole entry): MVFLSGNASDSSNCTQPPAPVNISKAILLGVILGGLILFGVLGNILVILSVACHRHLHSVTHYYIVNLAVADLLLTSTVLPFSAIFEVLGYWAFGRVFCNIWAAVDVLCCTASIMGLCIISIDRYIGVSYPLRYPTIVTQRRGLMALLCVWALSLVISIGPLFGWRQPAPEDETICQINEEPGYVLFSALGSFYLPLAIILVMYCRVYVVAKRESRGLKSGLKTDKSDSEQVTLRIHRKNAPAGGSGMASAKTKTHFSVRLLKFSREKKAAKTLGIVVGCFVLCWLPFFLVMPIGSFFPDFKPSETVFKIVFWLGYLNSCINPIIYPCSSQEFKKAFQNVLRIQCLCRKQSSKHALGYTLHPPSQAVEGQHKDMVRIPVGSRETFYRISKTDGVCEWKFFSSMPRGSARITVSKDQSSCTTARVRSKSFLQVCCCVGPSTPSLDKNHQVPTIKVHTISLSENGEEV
T3 sequence (P25100 whole entry): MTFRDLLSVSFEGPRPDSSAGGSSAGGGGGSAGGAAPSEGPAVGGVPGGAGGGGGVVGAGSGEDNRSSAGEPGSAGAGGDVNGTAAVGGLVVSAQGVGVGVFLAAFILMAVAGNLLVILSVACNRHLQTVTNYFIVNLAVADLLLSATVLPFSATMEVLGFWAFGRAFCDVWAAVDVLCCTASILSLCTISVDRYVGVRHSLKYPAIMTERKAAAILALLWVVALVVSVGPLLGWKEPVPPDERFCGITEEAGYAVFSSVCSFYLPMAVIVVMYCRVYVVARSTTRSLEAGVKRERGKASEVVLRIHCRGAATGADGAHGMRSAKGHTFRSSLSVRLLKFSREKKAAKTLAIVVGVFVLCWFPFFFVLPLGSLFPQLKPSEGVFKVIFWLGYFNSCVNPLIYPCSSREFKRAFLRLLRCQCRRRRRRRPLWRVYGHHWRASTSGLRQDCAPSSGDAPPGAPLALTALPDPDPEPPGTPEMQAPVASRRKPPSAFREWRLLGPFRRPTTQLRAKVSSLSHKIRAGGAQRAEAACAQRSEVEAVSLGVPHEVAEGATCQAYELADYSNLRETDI
T3 sequence (P35368 whole entry): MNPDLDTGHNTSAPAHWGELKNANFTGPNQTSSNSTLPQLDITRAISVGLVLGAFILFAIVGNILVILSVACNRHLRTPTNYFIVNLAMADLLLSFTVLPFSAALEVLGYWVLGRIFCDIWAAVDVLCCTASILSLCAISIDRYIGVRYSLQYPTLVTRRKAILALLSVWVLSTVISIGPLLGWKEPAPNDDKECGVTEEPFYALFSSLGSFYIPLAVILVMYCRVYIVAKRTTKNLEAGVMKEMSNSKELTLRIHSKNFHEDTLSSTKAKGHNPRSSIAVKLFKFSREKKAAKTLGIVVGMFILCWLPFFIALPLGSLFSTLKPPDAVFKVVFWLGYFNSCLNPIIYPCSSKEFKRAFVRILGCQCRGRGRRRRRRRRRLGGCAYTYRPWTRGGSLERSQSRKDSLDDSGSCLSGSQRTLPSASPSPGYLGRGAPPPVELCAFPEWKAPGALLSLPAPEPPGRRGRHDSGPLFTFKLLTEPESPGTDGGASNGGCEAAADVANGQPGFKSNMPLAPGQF
Method in brief: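 Membranes from human cerebral cortex, giving a mixed α1 subtype population; affinity from competition against radiolabeled prazosin; nonlinear least-squares curve fitting; at least three separate determinations.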

[4] = target: T4, Alpha-2A adrenergic receptor (Homo sapiens, UniProt P08913); assay: Effective concentration at Alpha-2A adrenergic receptor from CHO-C10 cells; assay type: functional, cell-based; method in brief: as §1
T4 sequence (P08913 whole entry): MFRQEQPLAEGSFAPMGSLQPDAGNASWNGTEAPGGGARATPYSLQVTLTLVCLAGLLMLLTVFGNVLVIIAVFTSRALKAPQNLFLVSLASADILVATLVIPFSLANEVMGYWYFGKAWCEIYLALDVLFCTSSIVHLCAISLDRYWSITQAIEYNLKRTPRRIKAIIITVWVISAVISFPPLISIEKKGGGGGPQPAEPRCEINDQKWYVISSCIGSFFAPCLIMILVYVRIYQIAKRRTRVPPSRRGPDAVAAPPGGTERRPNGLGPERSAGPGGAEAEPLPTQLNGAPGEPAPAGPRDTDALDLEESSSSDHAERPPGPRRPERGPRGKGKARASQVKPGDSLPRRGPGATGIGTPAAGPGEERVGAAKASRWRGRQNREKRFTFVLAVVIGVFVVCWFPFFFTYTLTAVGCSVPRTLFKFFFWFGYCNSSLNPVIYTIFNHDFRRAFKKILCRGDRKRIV

[5] = target: T5, Alpha-2B adrenergic receptor (Rattus norvegicus, UniProt P19328); assay: Effective Concentration at Alpha-2B adrenergic receptor from CHO-RNG cells; assay type: functional, cell-based; method in brief: as §1
T5 sequence (P19328 whole entry): T1 sequence (whole entry)

[6] = target: T2, Alpha-2C adrenergic receptor; assay: Displacement of rauwolscine from human Alpha-2C adrenergic receptor expressed in CHO cells; assay type: cell-based
Method in brief: (§2)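 Membranes of CHO cells expressing human α2A (CHO-C10), human α2C (CHO-C4) or rat α2B (CHO-RNG) receptor; competition against radiolabeled rauwolscine; affinity constants by nonlinear least-squares curve fitting; at least three separate determinations.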

[7] = target: T5, Alpha-2B adrenergic receptor; assay: Displacement of rauwolscine from rat Alpha-2B adrenergic receptor expressed in CHO cells; assay type: cell-based; method in brief: as §2
[8] = target: T4, Alpha-2A adrenergic receptor; assay: Displacement of rauwolscine from human Alpha-2A adrenergic receptor expressed in CHO cells; assay type: cell-based; method in brief: as §2
[9] = target: T6, Alpha-2C adrenergic receptor (Homo sapiens) (UniProt P18825); settings: CHO-C4
T6 sequence (whole entry): T2 sequence (P18825 whole entry)

[10] = target: T7, Alpha-2A adrenergic receptor (Homo sapiens) (UniProt P08913); assay: Intrinsic activity relative to Norepinephrine at Alpha-2A adrenergic receptor from CHO-C10 cells; assay type: cell-based; method in brief: as §1
T7 sequence (whole entry): T4 sequence (P08913 whole entry)

Which results are given for COc1c(C(C)(C)C)cc(C)c(Nc2ncc[nH]2)c1C?
IA [1]: 0.65; EC50 [2]: > 5000 nM; Ki [3]: 4.2 µM; EC50 [4]: > 5000 nM; EC50 [5]: 1100 nM

How did the Ki [3] turn out when COc1ccc(Nc2ncc[nH]2)c(C)c1 was run?
The Ki was 8.4 µM.

Brc1c(Nc2ncc[nH]2)ccc2nccnc12 was tested. Which Ki [6] did it give?
Its Ki is > 10000 nM.

And the Ki [3]?
The Ki was > 100 µM.

And the Ki [7]?
The Ki was > 10000 nM.

How did the Ki [6] turn out when c1c[nH]c(Nc2ccc3nccnc3c2)n1 was run?
The Ki was 8800 nM.

And the Ki [8]?
Its Ki is 3100 nM.

What about the Ki [3] of the same compound?
The Ki was > 100 µM.

What about the Ki [7] of the same compound?
The Ki was 9300 nM.

With c1c[nH]c(Nc2ccc3[nH]cnc3c2)n1 as the compound, how does the Ki [6] read?
The Ki was 400 nM.

What about the Ki [8] of the same compound?
The Ki was 76 nM.

And the Ki [3]?
The Ki was 24 µM.

And the Ki [7]?
The Ki was 640 nM.

Which results are given for Clc1cccc(Cl)c1Nc1ncc[nH]1?
Ki [6]: 1100 nM; Ki [3]: 6 µM

Which results are given for Cc1c(Nc2ncc[nH]2)ccc2nccnc12?
Ki [6]: 340 nM; Ki [3]: > 28 µM; Ki [7]: 1200 nM

With Brc1ccccc1Nc1ncc[nH]1 as the compound, how does the Ki [8] read?
The Ki was 210 nM.

And the Ki [3]?
Its Ki is 11 µM.

And the Ki [7]?
Its Ki is 1500 nM.

Which Ki [6] does the source give for COc1ccc(Nc2ncc[nH]2)c(C)c1OC here?
The Ki was 1500 nM.

What about the Ki [8] of the same compound?
Its Ki is 130 nM.

And the Ki [3]?
The Ki was 6.6 µM.

And the Ki [7]?
The Ki was 2500 nM.

For COc1cc(C)c(Nc2ncc[nH]2)cc1C(C)(C)C, which Ki [6] is on record?
Its Ki is 290 nM.

And the Ki [8]?
Its Ki is 39 nM.

And the Ki [3]?
Its Ki is 16 µM.

And the Ki [7]?
Its Ki is 380 nM.

What does the source list for Cc1c(Nc2ncc[nH]2)ccc2c1OCCO2?
IA [1]: 1; IA [9]: 0.5; IA [10]: 0.89; EC50 [2]: 6.6 nM; Ki [3]: 2.1 µM; EC50 [4]: 8.7 nM; EC50 [5]: 41 nM

Which IA [1] does the source give for Cc1c(Nc2ncc[nH]2)ccc2c1NCCO2 here?
The IA was 0.88.

What about the IA [9] of the same compound?
Its IA is 0.64.

What about the Ki [8] of the same compound?
Its Ki is 6 nM.

What about the IA [10] of the same compound?
The IA was 0.49.

What about the EC50 [2] of the same compound?
Its EC50 is 110 nM.

And the Ki [3]?
Its Ki is 16 µM.

What about the EC50 [4] of the same compound?
Its EC50 is 124 nM.

What about the EC50 [5] of the same compound?
Its EC50 is 470 nM.

And the Ki [7]?
Its Ki is 421 nM.

With Brc1c(NC2=NCCN2)ccc2nccnc12 [BRIMONIDINE] as the compound, how does the IA [1] read?
The IA was 0.89.

And the IA [9]?
Its IA is 0.82.

And the IA [10]?
Its IA is 0.91.

What about the Ki [3] of the same compound?
The Ki was 1.8 µM.

Reference: ChEMBL document CHEMBL1130342, “Synthesis and evaluation of 2-(arylamino)imidazoles as alpha 2-adrenergic agonists” (J Med Chem, 1997)
